Fewer inactive variants are shown than the library holds.
B1: tRNA (parent)
chain: GUUCCGUUGGCGUAAUGGUAACGCGUCUCCCUCCUAAGGAGAAGACUGCGGGUUCGAGUCCCGUACGGAACG

Variants of: B1
Experiment: yeast fitness relative to wild type (ratio to wild type); higher = fitter; tRNA-Arg(CCU), competitive growth, 37 C, YPD
Summary of the method: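 Changes in genotype frequencies gave Darwinian fitness relative to wild type. Frequencies were read by 100-nucleotide paired-end sequencing of gene amplicons before and after pooled Saccharomyces cerevisiae strains, carrying tRNA-Arg(CCU) gene variants at the native locus, were competed in YPD at 37°C for 24 hours in six replicates. A genotype was kept only with ≥ 100 starting reads, and estimates < 0.5 were set to 0.5.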

Point of comparison: C24U G48C C55U, yeast fitness 0.614. Against it:
- C24U A42G A43G — higher, 0.733
- C24U A42G C49G C61G — higher, 0.627
- C24U A42G G50A — lower, ≤ 0.5
- C24U A42U A43C A57C C60A — higher, 0.637
- C24U A42U G51C — lower, ≤ 0.5
- C24U A43C A70U — lower, 0.59
- C24U A43G — higher, 1.02
- C24U A43G C60A — lower, ≤ 0.5
- C24U A43U C49U C66U — lower, 0.576
- C24U A43U U47G — lower, ≤ 0.5
- C24U A45C C49G A69C — lower, ≤ 0.5
- C24U A45C C49U — higher, 0.791
- C24U A45C G58C — lower, 0.554
- C24U A45C G67A A70U — lower, ≤ 0.5
- C24U A45G — higher, 1.03
- C24U A45G C46G C55G A69C — lower, ≤ 0.5
- C24U A45G C49U — higher, 0.931
- C24U A45U A65G — higher, 0.623
- C24U A57G — higher, 0.809
- C24U A57G A65U — lower, 0.513
- C24U A57G C60U G68C — lower, ≤ 0.5
- C24U A65G — higher, 0.924
- C24U A65U — higher, 0.894
- C24U A69G — higher, 0.998
- C24U A70G — higher, 0.887
- C24U C27A C30G — lower, ≤ 0.5
- C24U C27A C30U C46G — lower, ≤ 0.5
- C24U C27A C30U G68C — lower, ≤ 0.5
- C24U C27A G50U — lower, ≤ 0.5
- C24U C27G — lower, 0.602
- C24U C27G C61G — lower, ≤ 0.5
- C24U C27G G38C A57U C60A C62G — lower, ≤ 0.5
- C24U C27G G63A — lower, 0.536
- C24U C27G U47C G56C U64C G68C — lower, ≤ 0.5
- C24U C27U — higher, 0.972
- C24U C27U A40G — lower, 0.563
- C24U C27U A40G G44A — lower, ≤ 0.5
- C24U C27U C29G G38C A42C — lower, 0.577
- C24U C27U G39C — lower, ≤ 0.5
- C24U C27U U47A A57G A70G — lower, ≤ 0.5
- C24U C27U U53G C60A A70G — lower, ≤ 0.5
- C24U C29A — higher, 0.656
- C24U C29A A40G — lower, 0.514
- C24U C29A U32A C46G A70C — lower, ≤ 0.5
- C24U C29G A43C C55G G68A — lower, ≤ 0.5
- C24U C29G C62G — lower, ≤ 0.5
- C24U C29U — higher, 0.859
- C24U C29U A36C A42U C66A — lower, ≤ 0.5
- C24U C29U G51U — lower, ≤ 0.5
- C24U C30A A37G U64A C66U A70G — lower, ≤ 0.5
- C24U C30A G50A — lower, 0.587
- C24U C30A U35C U59C G63A — lower, ≤ 0.5
- C24U C30G A45C A70C — lower, ≤ 0.5
- C24U C30U C60A — lower, 0.532
- C24U C31A — higher, 0.786
- C24U C31A C33A C34U C46A A69C — lower, 0.546
- C24U C31A C33A C34U C46A C62U G67A — lower, ≤ 0.5
- C24U C31A U54C A57U — lower, 0.547
- C24U C31G A37G — lower, 0.529
- C24U C31G C55A A57U U59C C60U — lower, ≤ 0.5
- C24U C31G U32A — lower, 0.504
- C24U C31G U32A A43C — lower, ≤ 0.5
- C24U C31G U54C C62G — lower, ≤ 0.5
- C24U C31U C49U A70C — higher, 0.643
- C24U C33A G44C U47C — higher, 0.674
- C24U C33G C34U A57U — lower, 0.583
- C24U C33U C34A — lower, 0.555
- C24U C33U C34G A40U — lower, ≤ 0.5
- C24U C34A — higher, 0.783
- C24U C34A G48C — higher, 0.693
- C24U C34G A40G — lower, ≤ 0.5
- C24U C34G A40U G67A — lower, ≤ 0.5
- C24U C34G A69U — lower, 0.506
- C24U C34G G63U A70U — lower, 0.542
- C24U C34U A57U G67C — lower, ≤ 0.5
- C24U C34U A70G — lower, 0.592
- C24U C34U C61U — lower, 0.545
- C24U C34U G48C — lower, ≤ 0.5
- C24U C34U U35G — lower, ≤ 0.5
- C24U C34U U59G — lower, ≤ 0.5
- C24U C46A A65G — higher, 0.7
- C24U C46G A65U — higher, 0.782
- C24U C46G U54C C62A — lower, ≤ 0.5
- C24U C46U C60U — lower, 0.513
- C24U C46U G51C — lower, ≤ 0.5
- C24U C49A U64C — higher, 1.04
- C24U C49G A65U — lower, ≤ 0.5
- C24U C49G C66A — lower, 0.593
- C24U C49G G52C — lower, 0.503
- C24U C49U C55G A70U — lower, 0.559
- C24U C49U G56C — lower, 0.542
- C24U C55A G56A — lower, 0.555
- C24U C55G A57C — lower, ≤ 0.5
- C24U C55G G63C — lower, 0.528
- C24U C55U G68C — lower, 0.552
- C24U C55U U59A — lower, 0.535
- C24U C60A C66G — lower, 0.606
- C24U C60A G63A — lower, ≤ 0.5
- C24U C61A G67A — lower, ≤ 0.5
- C24U C61G G63C — lower, 0.537
- C24U C62A A69C — lower, 0.524
- C24U C62A A69G — lower, 0.502
- C24U C62U — higher, 0.976
- C24U C66A — higher, 0.618
- C24U G25A C30U C46A — higher, 0.829
- C24U G25A C30U C46A A65U — lower, 0.562
- C24U G25C C30G G50C G56A C66U — lower, ≤ 0.5
- C24U G25C C31A C33G A65U — lower, 0.584
- C24U G25C C46A — higher, 1.02
- C24U G38A G51A G52C — higher, 0.634
- C24U G38C A40G — lower, ≤ 0.5
- C24U G39A A57C — higher, 0.727
- C24U G41A G68A — lower, ≤ 0.5
- C24U G41C A42C — lower, 0.553
- C24U G44A — higher, 0.912
- C24U G44A C49A U59A — lower, 0.528
- C24U G44A C66A — lower, 0.563
- C24U G48A — higher, 0.915
- C24U G48A G63C — higher, 0.768
- C24U G48C — higher, 0.955
- C24U G50A A65U — lower, 0.569
- C24U G50A A70C — higher, 0.658
- C24U G50C — higher, 0.774
- C24U G51A G58A G67A — lower, ≤ 0.5
- C24U G51A G67A — lower, 0.556
- C24U G51C — higher, 0.624
- C24U G51C G68A — lower, ≤ 0.5
- C24U G51C U53C — lower, ≤ 0.5
- C24U G52C — higher, 0.702
- C24U G56A — higher, 0.998
- C24U G58C — higher, 0.89
- C24U G67C — higher, 0.698
- C24U G67U — higher, 0.869
- C24U G68A A70C — higher, 0.656
- C24U G68A A70U — higher, 0.647
- C24U G68C — higher, 0.823
- C24U G68C A70U — lower, ≤ 0.5
- C24U G68U — higher, 0.892
- C24U U26A U28G — lower, 0.506
- C24U U26A U28G G48A A57U — lower, ≤ 0.5
- C24U U26A U28G G52A — lower, ≤ 0.5
- C24U U26C A40C — lower, 0.572
- C24U U26C A57U — lower, ≤ 0.5
- C24U U26C A70U — higher, 0.678
- C24U U26C G63A A65G — lower, ≤ 0.5
- C24U U26C U28C G52C C60G — lower, ≤ 0.5
- C24U U28C — higher, 0.988
- C24U U28C A37G C62U — lower, ≤ 0.5
- C24U U28C A40C A69C — lower, ≤ 0.5
- C24U U32C C46A — higher, 0.967
- C24U U32C G39C — lower, 0.517
- C24U U32G A40U — lower, 0.513
- C24U U32G A40U U53C U64G — lower, ≤ 0.5
- C24U U32G C49U C60A — higher, 0.646
- C24U U32G G51A — lower, ≤ 0.5
- C24U U35A A42G A69U — lower, ≤ 0.5
- C24U U35C — higher, 0.778
- C24U U35C A70C — higher, 0.671
- C24U U35C G38C C62U A69G — higher, 0.723
- C24U U47A — higher, 0.683
- C24U U47A U64C C66U — lower, ≤ 0.5
- C24U U47C C55G A70U — higher, 0.642
- C24U U47C G63A — higher, 0.829
- C24U U47C U59C A69U — lower, ≤ 0.5
- C24U U53C C55U — lower, ≤ 0.5
- C24U U54A — higher, 0.624

Reference: the RNAGym collection of RNA variant scans (doi:10.1126/science.aae0568)
